Results published in the RNAGym collection of RNA variant scans (doi:10.1126/science.aae0568).
Variants at the floor of the assay were thinned out.

B1: tRNA (parent)
chain: GUUCCGUUGGCGUAAUGGUAACGCGUCUCCCUCCUAAGGAGAAGACUGCGGGUUCGAGUCCCGUACGGAACG

Variants of: B1
Assay: yeast fitness relative to wild type (ratio to wild type); higher = fitter; tRNA-Arg(CCU), competitive growth, 37 C, YPD
In short: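 The tRNA-Arg(CCU) gene variants were made by chemical synthesis with a 3% per-site mutation rate at 69 sites and inserted at the native genomic locus of Saccharomyces cerevisiae. After pooling, the strains were competed in YPD at 37°C for 24 hours in six parallel replicates. Gene amplicons from the start population and each end population were read by 100-nucleotide paired-end sequencing, and Darwinian fitness relative to wild type was taken from genotype frequency changes. Genotypes needed ≥ 100 starting reads, and estimates < 0.5 were set to 0.5.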

Row | Variant | yeast fitness
1 | GUUCCGUUGGCGUAAUGGUAACGCGUCUCCCUCCUAAGGUGAAGACUGCGGGUCCGAGUCCCGUACGGAACG | 0.802
2 | GUUCCGUUGGCGUAAUGGUAACGCGUCUCCCUCCUAAGGUGAAGACUGCAGGUUCGAGUCCCGUACGGAACG | 0.801
3 | GUUCCGUUGGCGUAAUGGUAACGCGUCUCCCUCCUAAGGUGAAGACUGCCGGUUCGAGUCCCGUACGGAACG | 0.726
4 | GUUCCGUUGGCGUAAUGGUAACGCGUCUCCCUCCUAAGGAAAAGACUGCAGGUUCGAGUUCCGUAGGGAACG | ≤ 0.5
5 | GUUCCGUUGGCGUAAUGGUAACGCGUCUCCCUCCUAAGGUGAAGACUGCGGGUUCGAGUCCCGUACGAAACG | 0.923
6 | GUUCCGUUGGCGUAAUGGUAACGCGUCUCCCUCCUAAGGAAAAGACUGCGGGGUCGAGACCGGUACGGAACG | ≤ 0.5
7 | GUUCCGUUGGCGUAAUGGUAACGCGUCUCCCUCCUAAGGUGAAGACUGCGGGUUCGAGUCCCGCACGGAUCG | 0.727
8 | GUUCCGUUGGCGUAAUGGUAACGCGUCUCCCUCCUAAGGAAAAGACUCCGGGUUCGUGUCCCGUUAGGAACG | ≤ 0.5
9 | GUUCCGUUGGCGUAAUGGUAACGCGUCUCCCUCCUAAGGAAAAGACUGCGGGUUCGAGUCCCAUACGGAACG | 0.893
10 | GUUCCGUUGGCGUAAUGGUAACGCGUCUCCCUCCUAAGGAAAAGACUGCGGGUUCGAGUCCCCUACGGAACG | 0.715
11 | GUUCCGUUGGCGUAAUGGUAACGCGUCUCCCUCCUAAGGUGAAGACUGCGGGUUCGAGUCCCAUACGGAACG | 0.721
12 | GUUCCGUUGGCGUAAUGGUAACGCGUCUCCCUCCUAAGGUGAAGACUGCGGGUUCGAGUCCCCUACGGAACG | 0.729
13 | GUUCCGUUGGCGUAAUGGUAACGCGUCUCCCUCCUAAGGAAAAGACUGCGGGUUCGAGUGCCGUACAGAACG | 0.534
14 | GUUCCGUUGGCGUAAUGGUAACGCGUCUCCCUCCUAAGGACAGGACUGCGGGUACGAGUCCCGUAUGGAACG | ≤ 0.5
15 | GUUCCGUUGGCGUAAUGGUAACGCGUCUCCCUCCUAAGGAAAAGACUGCGGGUUGGAGUCCCGUAUGGAACG | ≤ 0.5
16 | GUUCCGUUGGCGUAAUGGUAACGCGUCUCCCUCCUAAGGUGAAGACUGCGGGUUCGAGUCCCGUAGGGAACG | 0.71
17 | GUUCCGUUGGCGUAAUGGUAACGCGUCUCCCUCCUAAGGUGAAGACUGCGGGUUCGAGUCCCGUAUGGAACG | 0.904
18 | GUUCCGUUGGCGUAAUGGUAACGCGUCUCCCUCCUAAGGAAAAGACUGCGAGUUCGAGUCCCGUAAGGAACG | ≤ 0.5
19 | GUUCCGUUGGCGUAAUGGUAACGCGUCUCCCUCCUAAGGAAAAGACUGCGGGUACGAGUCCCGUACGGAACG | 0.674

Row | Variant | yeast fitness
20 | GUUCCGUUGGCGUAAUGGUAACGCGUCUCCCUCCUAAGGAAAACACUGCGGGUUCGAGUCGCGUACGGAACG | ≤ 0.5
21 | GUUCCGUUGGCGUAAUGGUAACGCGUCUCCCUCCUAAGGUGAAGACUGCGGGCUCGAGUCCCGUACGGAACG | 0.735
22 | GUUCCGUUGGCGUAAUGGUAACGCGUCUCCCUCCUAAGGUGAAGACCGCGGGUUCGAGUCCCGUACGGUACG | 0.815
23 | GUUCCGUUGGCGUAAUGGUAACGCGUCUCCCUCCUAAGGACAUGACUGCGGGUUCGAGUCCCGCACGGAACG | 0.959
24 | GUUCCGUUGGCGUAAUGGUAACGCGUCUCCCUCCUAAGGUGAAGACUGCGGGAUCGAGUCUCGUACGGAACG | ≤ 0.5
25 | GUUCCGUUGGCGUAAUGGUAACGCGUCUCCCUCCUAAGGAAAAGACUGCGGGUUCGAGGCCCGUACGGCACG | ≤ 0.5
26 | GUUCCGUUGGCGUAAUGGUAACGCGUCUCCCUCCUAAGGUGAACACUGCGGGUUCGAGUCCCGUACGGAACG | 0.954
27 | GUUCCGUUGGCGUAAUGGUAACGCGUCUCCCUCCUAAGGAAAAGACUGUGGGUUCGAGUCCCGUACGGAUCG | 0.708
28 | GUUCCGUUGGCGUAAUGGUAACGCGUCUCCCUCCUAAGGAAAAGUCAGCGGGUUCGAGUCCUGUACGGUACG | ≤ 0.5
29 | GUUCCGUUGGCGUAAUGGUAACGCGUCUCCCUCCUAAGGUGAAGACUGCGGAUUCGAGUUCCCUACGGAACG | 0.661
30 | GUUCCGUUGGCGUAAUGGUAACGCGUCUCCCUCCUAAGGAAAAGACUGCGGGUUCGAGUCCUGUACGGUACG | 0.619
31 | GUUCCGUUGGCGUAAUGGUAACGCGUCUCCCUCCUAAGGACACGACUGCGGGUUCGAGUCCCGUAAGGAACG | 0.699
32 | GUUCCGUUGGCGUAAUGGUAACGCGUCUCCCUCCUAAGGUGAAGACUGCGCGUUCGAGUCCCGUACGGAACG | 0.518
33 | GUUCCGUUGGCGUAAUGGUAACGCGUCUCCCUCCUAAGGACACGUCUGGGGGGUCGAGUCCCGUACGGCACG | ≤ 0.5
34 | GUUCCGUUGGCGUAAUGGUAACGCGUCUCCCUCCUAAGGAAAAGACUGCGGGUUCGAGUCCCGUACCGAACG | 0.775
35 | GUUCCGUUGGCGUAAUGGUAACGCGUCUCCCUCCUAAGGACCAGACUGUGGGUUCGAGUCCCGUACGGAACG | ≤ 0.5
36 | GUUCCGUUGGCGUAAUGGUAACGCGUCUCCCUCCUAAGGAAAAGACUCUGGGUUCGAGUCCCGUACGAAACG | ≤ 0.5
37 | GUUCCGUUGGCGUAAUGGUAACGCGUCUCCCUCCUAAGGUGAAGACCGCGGGUUCGAGUCCCGUCCGGAACG | 0.534
38 | GUUCCGUUGGCGUAAUGGUAACGCGUCUCCCUCCUAAGGUGAAGACUGCGGGUUCAACUCCCGUACGGAACG | 0.786
